These results are taken from PubChem BioAssay.

Test [1] in a line: inhibitors of TNFa-induced NFkB p65 translocation, primary screen, imaging, HUVEC, MLSMR starter and 10KST1 sets (AID 438;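 active means inhibition above 20% together with a positive visual image hit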;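 further: compound added about 3h40 before a 20 min TNFalpha stimulation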;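 on inhibition: signal is the nuclear over cytoplasmic p65 intensity ratio per well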). The settings on record: HUVEC TNFa-induced p65 nuclear translocation; cell count: measured here: nuclei count (cytotoxicity indicator), at 2.08 µM; inhibition: at 2 µM, stronger effect = higher value, 0% TNFa-plus-vehicle, 100% no-TNFa wells.
Test [2] can be described thus: inhibitors of mutant huntingtin aggregation, primary screen, imaging, exon1htt(103Q)mCFP cells, high-content imaging (AID 483;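 active means visual image review flags a hit and inhibition of aggregation exceeds 20%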;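 further: compound exposure lasted 3 days before fixation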;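 on nuclei count: percent of the per-plate median nuclei count of sample wells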). The settings on record: exon1htt(103Q)mCFP cell line, aggregate imaging, at 2 µM; inhibition of aggregation: stronger effect = higher value; nuclei count: measured here: cell count, toxicity.
A short description of test [3]: inhibitors of E-selectin induction by TNFa, primary screen, imaging, HUVEC, immunofluorescence, MLSMR starter and 10KST1 sets (AID 487;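 active means visually confirmed hit in the image check and inhibition above 20%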;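 on inhibition: signal is fraction of cell area covered by stained E-selectin grains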;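 on nuclei count: 100% = median nuclei count of all wells on the same plate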). The following applies: HUVEC TNFalpha-induced E-selectin immunofluorescence imaging, at 2 µM; inhibition: stronger effect = higher value; nuclei count: measured here: cell number, toxicity.
The target in test [4] is Voltage-gated potassium channel subunit beta-2 (Rattus norvegicus) (UniProt P62483). In words: KvBeta enzyme negative modulators, primary screen, biochemical, NADPH fluorescence (AID 622).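 Further: slope of raw intensity against log time taken from 70 to 1610 s.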 The following applies: recombinant KvBeta, 4-cyanobenzaldehyde reduction, at 10 µM, stronger effect = higher value.
Chain of Voltage-gated potassium channel subunit beta-2 (Rattus norvegicus) (P62483 whole entry, looked up): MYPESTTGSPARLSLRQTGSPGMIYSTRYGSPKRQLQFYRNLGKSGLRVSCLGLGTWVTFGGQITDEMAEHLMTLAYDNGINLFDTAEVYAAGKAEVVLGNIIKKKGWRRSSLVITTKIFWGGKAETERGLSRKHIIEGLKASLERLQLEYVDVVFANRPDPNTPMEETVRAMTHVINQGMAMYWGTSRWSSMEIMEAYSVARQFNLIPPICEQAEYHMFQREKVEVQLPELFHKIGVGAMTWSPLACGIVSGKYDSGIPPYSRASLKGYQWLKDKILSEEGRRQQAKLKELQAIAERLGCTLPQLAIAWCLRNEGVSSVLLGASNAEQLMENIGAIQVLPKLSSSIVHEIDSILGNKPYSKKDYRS
Test [5] shares this target. Description: KvBeta positive modulators, primary screen, biochemical, NADPH fluorescence (AID 623;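 active means NADPH fluorescence slope more negative than the mean of all samples by about 3 SD, 99.7% confidence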;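 further: fluorescence intensity change per second fitted from 20 to 320 s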). The following applies: Recombinant KvBeta, NADPH fluorescence decrease slope, 10 min; at 10 µM; stronger effect = lower value.
Test [6] addresses Muscarinic acetylcholine receptor M4 (Homo sapiens) (UniProt P08173). Description: compounds altering M4/GIRK thallium flux, either direction, primary screen, M4 allosteric agonist project, cell-based, HEK293 M4/GIRK, BTC-AM (AID 625;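 active means fluorescence slope after compound addition differing from the mean of all tested samples at 99.7% confidence, mostly higher but some lower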;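 further: thallium influx through GIRK channels coupled to M4 in HEK293 cells with BTC-AM dye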). The settings on record: at 10 µM, actives lie on both sides. Put shortly:
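Material – HEK293 cells with M4 receptor and GIRK channels · Buffer or medium – pH 7.3 thallium assay buffer · Doses – one dose, 10 µM final · Timing – cells overnight at 37 °C, BTC-AM loading 1 h, reads 2 min total · Measured by – kinetic fluorescence with BTC-AM dye · Controls – carbachol and DMSO controls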

Test [7] can be described thus: inhibitors of Sendai virus-induced IRF3 signaling, primary screen, TLR/RLR signaling modifier project, cell-based, Sendai virus stimulus, luciferase, 10K MLSCN set (AID 602276;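 active means inhibition at or above 50% at 10 µM; inactive means inhibition below 50%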;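 further: firefly luciferase from ISG56 promoter only with Renilla not read in this screen; 0% = Sendai virus plus DMSO and 100% = medium plus DMSO without virus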). The settings on record: HEK293 RL24 IRF3 luciferase reporter, at 10 µM, stronger effect = higher value. For orientation: A reporter such as luciferase makes a cellular process visible.
The nature of test [8]: inhibitors of poly I:C-induced TLR3 signaling, primary screen, cell-based, poly I:C stimulus, luciferase, 10K MLSCN set (AID 602277;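 active means inhibition of the reporter signal at or above 50%; inactive means inhibition below 50%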). The following applies: HEK293-TLR3 RL24 IRF3 luciferase reporter, at 10 µM, stronger effect = higher value.

The source made the active and inactive calls.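 How the source made its calls, unless noted: active means fluorescence slope higher than the sample average by over 3 SD (cut at about -0.22 in these data, passing the limit was not always enough); inactive means the rest.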

Chain of Muscarinic acetylcholine receptor M4 (Homo sapiens) (P08173 whole entry, looked up): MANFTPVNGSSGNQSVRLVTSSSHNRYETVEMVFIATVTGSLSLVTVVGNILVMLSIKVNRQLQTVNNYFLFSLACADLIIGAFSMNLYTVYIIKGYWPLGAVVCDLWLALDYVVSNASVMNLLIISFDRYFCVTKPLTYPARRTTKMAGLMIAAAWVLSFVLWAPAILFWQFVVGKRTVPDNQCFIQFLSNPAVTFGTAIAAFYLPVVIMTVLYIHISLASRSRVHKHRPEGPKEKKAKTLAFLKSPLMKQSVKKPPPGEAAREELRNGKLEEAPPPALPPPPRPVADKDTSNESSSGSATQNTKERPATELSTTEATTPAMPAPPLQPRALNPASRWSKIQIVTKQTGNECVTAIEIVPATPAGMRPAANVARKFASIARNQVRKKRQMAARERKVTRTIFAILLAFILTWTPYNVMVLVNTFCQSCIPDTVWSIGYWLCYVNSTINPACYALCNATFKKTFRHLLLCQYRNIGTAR

As a reminder, the inhibition is the change of the read-out against control, counted positive when it falls. For the molecule `CCNS(=O)(=O)c1ccc(S(=O)(=O)N(Cc2ccccn2)C2CCCCC2)cc1`, the cell count in test [1] was determined as 579. Moreover, the inhibition in test [1] is 3.8% (inactive); in test [3], -3.6% (inactive); in test [7] it was 12.3% (inactive); in test [8] it was 40.2% (inactive). Also, the inhibition of aggregation in test [2] is 6.6% (inactive). The nuclei count in test [2] turned out to be 108%; in test [3], 100%. Besides, the fluorescence slope in test [4] was -0.348 (inactive); in test [6], 0.00588 (inactive). For the same molecule, the NADPH fluorescence slope in test [5] is -6.9e-05 (inactive).

As for `Cc1nc(C)c(C(=O)OCC(=O)N2CCN(c3ccccc3)CC2)s1`, the cell count in test [1] amounted to 700. Also, the inhibition in test [1] was -4.8% (inactive); in test [3], -18.7% (inactive); in test [7], 16.8% (inactive); in test [8], 5.6% (inactive). The inhibition of aggregation in test [2] was -3.6% (inactive). Also, the nuclei count stood at 99.4% in test [2] and 102% in test [3]. Moreover, the fluorescence slope in test [4] was -0.567 (inactive); in test [6], 0.00679 (inactive). For the same molecule, the NADPH fluorescence slope in test [5] is -2e-05 (inactive).

As for `O=c1[nH]c(SCc2cc(=O)n3ccccc3n2)nc2c1CCC2`, the cell count in test [1] amounted to 681. The inhibition was -8.4% (inactive) in test [1], -123% (inactive) in test [3], 16.7% (inactive) in test [7] and 20.7% (inactive) in test [8]. Further, the inhibition of aggregation in test [2] is -47.8% (inactive). Besides, the nuclei count stood at 87.5% in test [2] and 106% in test [3]. In addition, the fluorescence slope in test [4] is -0.381 (inactive); in test [6], 0.00602 (inactive). In addition, the NADPH fluorescence slope in test [5] was 2.3e-05 (inactive).

For the molecule `CC(=O)N1C(=O)N(C)C2C1N(C(C)=O)C(=O)N2C` (centres undefined), the cell count in test [1] was 395. Besides, the inhibition in test [1] is 5.4% (inactive); in test [3] it was -4.1% (inactive); in test [7], 11.1% (inactive); in test [8] it was 16.5% (inactive). In test [2], the inhibition of aggregation is 7.3% (inactive). Moreover, the figures for the nuclei count in test [2] and in test [3] were 96.4% and 98.6%, respectively. The fluorescence slope was -0.574 (inactive) in test [4] and 0.00666 (inactive) in test [6]. The NADPH fluorescence slope in test [5] is -5e-05 (inactive).

As for `CCCOc1ccc(/C(O)=C2/C(=O)C(=O)N(CCCOC)C2c2ccncc2)cc1` (centres undefined), the cell count in test [1] is 593. Further, the inhibition was 5.8% (inactive) in test [1], 1.9% (inactive) in test [3], 13.1% (inactive) in test [7] and 2.66% (inactive) in test [8]. The inhibition of aggregation in test [2] is 4% (inactive). Also, the nuclei count in test [2] is 97.6%; in test [3] it was 108%. In addition, the fluorescence slope is -0.29 (inactive) in test [4] and 0.00606 (inactive) in test [6]. Moreover, in test [5], the NADPH fluorescence slope was -6.1e-05 (inactive).

For `CCOC(=O)c1[nH]c(C)c(C(=O)Nc2ccc(C)c(Cl)c2)c1C`, the cell count in test [1] was found to be 661. Further, the inhibition is 0.3% (inactive) in test [1], -7.5% (inactive) in test [3], 11.7% (inactive) in test [7] and 11.2% (inactive) in test [8]. The inhibition of aggregation in test [2] was -3.4% (inactive). For the same molecule, the nuclei count was determined as 97.4% in test [2] and 96.5% in test [3]. Further, the fluorescence slope in test [4] was -0.446 (inactive); in test [6], 0.00769 (inactive). Moreover, in test [5], the NADPH fluorescence slope was 1.5e-05 (inactive).

For the molecule `Oc1ccc2[nH]cnc2c1CN1CCCCC1`, the cell count in test [1] stood at 405. In addition, the inhibition was 2.2% (inactive) in test [1], 8% (inactive) in test [3], 15.4% (inactive) in test [7] and 25.1% (inactive) in test [8]. Further, the inhibition of aggregation in test [2] was 5.5% (inactive). Moreover, the values for the nuclei count in test [2] and in test [3] were 88.7% and 95.1%, respectively. Moreover, the values for the fluorescence slope in test [4] and in test [6] were -0.569 (inactive) and 0.00526 (inactive), respectively. In test [5], the NADPH fluorescence slope is -0.000119 (inactive).

Turning to `CCn1c(=O)cc(SCC(=O)NCCN2CCN(Cc3ccccc3)CC2)c2ccccc21`, the cell count in test [1] was 478. Moreover, the inhibition in test [1] is 4.3% (inactive); in test [3], 14.7% (inactive); in test [7] it was 16.8% (inactive); in test [8], 47.8% (inactive). Further, in test [2], the inhibition of aggregation is 21.3% (inactive). Further, the nuclei count in test [2] came out at 93.3%; in test [3], 108%. Further, the fluorescence slope is -0.559 (inactive) in test [4] and 0.00537 (inactive) in test [6]. The NADPH fluorescence slope in test [5] is 3.3e-05 (inactive).

As to `CCC1(C)Cc2c(C#N)c(N)n(-c3ccccc3)c(=O)c2CO1` (centres undefined), the cell count in test [1] is 531. Besides, the inhibition in test [1] was -8.6% (inactive); in test [3] it was -59.9% (inactive); in test [7] it was -3.47% (inactive); in test [8], 5.33% (inactive). In test [2], the inhibition of aggregation was 13.9% (inactive). Besides, the nuclei count stood at 100% in test [2] and 93.4% in test [3]. Besides, the fluorescence slope in test [4] is -0.622 (inactive); in test [6] it was 0.00509 (inactive). The NADPH fluorescence slope in test [5] is 6.4e-05 (inactive).

Take `O=C(Nc1c(-c2ccccc2)nc2ccccn12)c1ccco1`: the cell count in test [1] was found to be 466. For the same molecule, the inhibition is -7.2% (inactive) in test [1], 13.2% (inactive) in test [3], -7.17% (inactive) in test [7] and -12.7% (inactive) in test [8]. Moreover, the inhibition of aggregation in test [2] is 8.4% (inactive). The nuclei count was 103% in test [2] and 109% in test [3]. Also, the fluorescence slope in test [4] was -0.56 (inactive); in test [6] it was 0.00475 (inactive). Also, the NADPH fluorescence slope in test [5] is 4.7e-05 (inactive).

In the case of `Cc1csc(OCc2ccc(C#N)cc2)n1`, the cell count in test [1] was 636. Also, the inhibition is -4.4% (inactive) in test [1], -4.8% (inactive) in test [3], 7.71% (inactive) in test [7] and 5.79% (inactive) in test [8]. Further, in test [2], the inhibition of aggregation is -1.8% (inactive). Besides, the values for the nuclei count in test [2] and in test [3] were 97.8% and 114%, respectively. Also, the fluorescence slope is -0.6 (inactive) in test [4] and 0.0082 (inactive) in test [6]. In addition, in test [5], the NADPH fluorescence slope was -3.4e-05 (inactive).

Consider `CC1N=C2c3ccccc3N=C(SCc3cc(=O)n4cc(Cl)ccc4n3)N2C1=O` (centres undefined), for which, in test [1], the cell count was found to be 346. Also, the inhibition in test [1] is 7.6% (inactive); in test [3] it was 32.4% (inactive); in test [7], 13.1% (inactive); in test [8], 18.7% (inactive). In test [2], the inhibition of aggregation was 18.8% (inactive). Besides, the nuclei count is 102% in test [2] and 92.4% in test [3]. Moreover, the fluorescence slope in test [4] is -0.478 (inactive); in test [6] it was 0.00478 (inactive). The NADPH fluorescence slope in test [5] was -0.0001 (inactive).

On to `O=C(NCc1ccccn1)Nc1ccc2c(c1)OCO2`, for which the cell count in test [1] was determined as 415. The inhibition is -12.8% (inactive) in test [1], 3.1% (inactive) in test [3], 10.3% (inactive) in test [7] and 99.1% (active) in test [8]. For the same molecule, in test [2], the inhibition of aggregation was -6.8% (inactive). Also, the nuclei count was found to be 100% in test [2] and 92.3% in test [3]. The figures for the fluorescence slope in test [4] and in test [6] were -0.459 (inactive) and 0.00592 (inactive), respectively. In test [5], the NADPH fluorescence slope was -1.3e-06 (inactive).

Take `Cc1nc2cc(CO)ccc2n1C`: the cell count in test [1] came to 425. The inhibition in test [1] is 4.7% (inactive); in test [3], -12.6% (inactive); in test [7] it was 2.69% (inactive); in test [8] it was 14.4% (inactive). Further, the inhibition of aggregation in test [2] was 1% (inactive). Further, the nuclei count in test [2] came out at 92.7%; in test [3] it was 108%. Besides, the fluorescence slope in test [4] is -0.589 (inactive); in test [6], 0.00622 (inactive). Moreover, the NADPH fluorescence slope in test [5] is -3.5e-05 (inactive).
